# TAAR1 antag = human TAAR1 antagonism | Q96RJ0 | CHO RD-HGA16 TAAR1, Fluo-8 calcium fluorescence, antagonist | inhibition, % at 3 µM | 360,000 tested, 1.5% active | AID 624466;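 active = inhibition above a per-plate cutoff, the mean inhibition of test compounds on that plate plus 3 SD, cut at about 49% in these data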
#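 System: RD-HGA16 CHO cells with stable hTAAR1 and Gα16 | Probe or stimulus: EC80 β-phenethylamine stimulus | Dosing: 3 µM, single point | Times: Dye loading 75 min at 37 °C, then 30 min room temperature | Measured by: Fluo-8 calcium-sensitive fluorescence | Read-out basis: % inhibition of agonist calcium response | Replicates: n of 1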
# TAAR1 agonist = agonists of human TAAR1 | Q96RJ0 | CHO RD-HGA16 TAAR1, Fluo-8 calcium fluorescence; vehicle wells 0%, saturating PEA agonist 100% | activation, % at 3 µM | 360,000 tested, 0.99% active | AID 624467;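 active = activation above the mean activation of all test compounds in the run plus 3 SD, cut at about 38% in these data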
#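 Assay system – CHO-derived RD-HGA16 cells with stable Gα16 and human TAAR1 · Compound dosing – one-point dosing at 3 µM (nominal) · Incubation – 17-24 h seeding, 75 min 37 °C dye, 30 min RT · Measured by – kinetic Fluo-8 calcium fluorescence · Control set – DMSO vehicle as 0%, PEA at EC100 as 100% · Repeats – single well for each compound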
# V1R ag counter = counter-screen for oxytocin receptor agonists: human V1a receptor agonists | P37288 | CHO-V1R cells, Fluo-8 calcium fluorescence, agonist mode; 0% DMSO, 100% 3 nM vasopressin | activation, % at 3 µM | 320,000 tested, 0.25% active | AID 2797;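 active = activation above the mean activation of all tested compounds plus 3 SD, per screening run, cut at about 20% in these data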;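 note: signal is peak over basal fluorescence ratio across a 100 second FLIPR read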
# OXTR agonist = activates the human oxytocin receptor; 320,000 tested, 0.32% active; CHO-OTR cells, Fluo-8 calcium fluorescence; normalized: DMSO 0%, oxytocin 100%; activation, % at 3 µM;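 active = activation above the mean of all tested compounds plus 3 SD, cutoff set per screening run, cut at about 20% in these data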;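 note: peak over basal fluorescence ratio from a 100 s FLIPR kinetic read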
# Target sequence (P30559 whole entry, looked up): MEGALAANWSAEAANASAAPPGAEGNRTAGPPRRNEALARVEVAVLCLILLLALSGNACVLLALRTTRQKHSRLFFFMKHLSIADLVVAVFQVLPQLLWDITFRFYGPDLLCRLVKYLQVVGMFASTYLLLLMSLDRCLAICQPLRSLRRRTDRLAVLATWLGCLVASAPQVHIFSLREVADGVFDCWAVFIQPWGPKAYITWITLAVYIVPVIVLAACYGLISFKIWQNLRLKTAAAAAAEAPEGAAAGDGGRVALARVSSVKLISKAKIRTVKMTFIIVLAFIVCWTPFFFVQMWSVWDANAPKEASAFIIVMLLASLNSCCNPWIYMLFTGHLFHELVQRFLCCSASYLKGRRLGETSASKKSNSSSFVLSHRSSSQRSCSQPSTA
# OXTR potentiator = potentiators of human oxytocin receptor | CHO-OTR cells, Fluo-8 calcium fluorescence, potentiator mode; 0% = oxytocin EC15, 100% = EC100 | activation, % at 3 µM | 320,000 tested, 0.061% active | P30559;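 active = activation above that plate's cutoff, the mean activation of tested compounds plus 3 SD, cut at about 6.6% in these data, passing the limit was not always enough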
#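 System: human OTR in CHO cells; Also added: sub-maximal oxytocin, roughly EC15; Timing: compound 6 min at room temperature before oxytocin, 100 s read; Technique: Fluo-8 intracellular calcium fluorescence, ex 470-495, em 515-575 nm; Controls: oxytocin EC15 low and EC100 high; Replication: singlicate.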
# Hits are given with their value; – = inactive; · = not tested or not shown. An excerpt weighted towards active compounds, which were near 2.3% of everything screened.
SMILES,TAAR1 antag,TAAR1 agonist,V1R ag counter,OXTR agonist,OXTR potentiator
CCc1ccc(Nc2nnc(SCC(=O)Nc3sccc3C(N)=O)s2)cc1,–,–,–,–,–
CCOc1cccc(C2C(C(=O)c3ccc(C)o3)=C(O)C(=O)N2Cc2ccncc2)c1 (centres undefined),–,–,–,–,–
CC(C)CCN(C(=O)CNC(=O)c1ccco1)C(C(=O)NC1CCCCC1)c1cccnc1 (centres undefined),–,–,–,–,–
Cc1nnsc1C(=O)N/N=C/c1ccccc1,–,–,–,–,–
Cc1ccc(C2C(/C=C3/SC(=S)NC3=O)=C(c3cccs3)Oc3ccccc32)cc1 (centres undefined),56,–,–,–,–
COc1cccc2[nH]c(=O)c(-c3ccccc3)cc12,–,–,–,–,–
O=C(N/N=C/C(Cl)=C/c1ccc([N+](=O)[O-])cc1)C(=O)Nc1cccc(C(=O)O)c1,–,–,–,–,–
Nc1[nH]c(C(=O)c2ccc(Br)cc2)c(-c2ccccc2Br)c1C(=O)NCCc1c[nH]c2ccccc12,–,–,·,·,·
Cc1ccc(S(=O)(=O)/N=C2/NC(=O)/C(=C/c3cc([N+](=O)[O-])ccc3O)S2)cc1,–,–,34,26,–
Nc1ccc2c3c(cccc13)CC2,–,–,46.3,46.0,–
Cc1nc2c3ccccc3nc(NNC(=O)CCC(=O)N3CCCC(C)C3)n2n1 (centres undefined),–,–,–,–,–
O=c1cc(-c2ccccc2)oc2cc(O)ccc12,–,–,·,·,·
O=C(Nc1ccc(F)cc1)Nc1ccc(NC(=O)c2ccccc2O)cc1,58,41,–,–,–
O=C(NN1C(=O)C2C3C=CC(C3)C2C1=O)c1ccncc1 (centres undefined),–,–,–,–,–
COc1ccc(NC(C)=O)cc1NS(=O)(=O)c1ccc2c(c1)OCCO2,–,–,–,–,–
COC(=O)N(C)C[C@H]1OCc2cn(nn2)CCCC(=O)N([C@H](C)CO)C[C@@H]1C,–,–,·,·,·
O=C(CCl)N1CCN(S(=O)(=O)c2ccc3c(c2)CCC3)CC1,–,–,–,–,–
O=[N+]([O-])c1ccc(O)c(/C=N/n2cnc3ccccc32)c1,–,–,–,20.9,–
O=C(COc1ccc(S(=O)(=O)N2CCCC2)cc1)N1CCCCC1,–,–,–,–,–
O=C(COC(=O)c1cc(=O)c2ccccc2o1)Nc1ccc2ccccc2c1,–,40,–,–,–
O=C1N[C@@H](Cc2ccccc2)C(=O)N2CCC[C@@H]12,–,–,–,–,–
CCn1c(=O)c(C(=O)Nc2nc3ccccc3[nH]2)c(O)c2ccccc21,93,–,–,–,–
O=C(NNc1ccc([N+](=O)[O-])cn1)Nc1ccc(N=Nc2ccccc2)cc1,–,45,·,·,·
O=C(O)C(Oc1ccc2cc(-c3ccc(Cl)cc3)c(=O)oc2c1)c1ccccc1 (centres undefined),–,–,·,·,·
CSCCC(NC(=O)COc1ccccc1)C(=O)NCc1cccs1 (centres undefined),–,–,–,–,–
SMILES,TAAR1 antag,TAAR1 agonist,V1R ag counter,OXTR agonist,OXTR potentiator
CCc1nc2ccc(C(=O)Nc3ccc(C(N)=O)cc3)cn2c1N(C)CCC(C)C,–,43.2,·,·,·
COc1ccccc1CCNC(=O)c1cc(-c2ccccn2)nc2ccc(Br)cc12,·,·,–,–,–
O=S(=O)(c1ccccc1F)N1CCN(c2nc(-c3cccnc3)nc3ccccc23)CC1,57,–,–,–,–
O=C(Nc1ccccc1)c1nc[nH]c1C(=O)NCCCNC(=O)c1[nH]cnc1C(=O)Nc1ccccc1,54,–,–,–,–
CC(C)c1ccc(CC(=O)N2CCC2(C)C(=O)Nc2cnc3ccccc3c2)cc1 (centres undefined),–,–,·,·,·
Cc1ccc(NC(=O)COc2ccccc2C#N)cc1S(=O)(=O)N1CCCCCC1,51.7,–,–,–,–
